Experimental data as given in ChEMBL document CHEMBL4219111, “Multifunctional 5,6-dimethoxybenzo[d]isothiazol-3(2H)-one-N-alkylbenzylamine derivatives with acetylcholinesterase, monoamine oxidases and β-amyloid aggregation inhibitory activities as potential agents against Alzheimer's disease” (Bioorg Med Chem, 2018).
Active and inactive are the calls of the source. The calls are words filed in the database; no cut-off is given here.

Key:
[1] = molecular target: Acetylcholinesterase (Electrophorus electricus, UniProt O42275); assay: Inhibition of Electrophorus electricus AChE using acetylthiocholine iodide as substrate measured after 15 mins by Ellman's method
[2] = Antioxidant activity assessed as trolox equivalents of AAPH radical scavenging activity at 5 uM preincubated for 15 mins followed by AAPH addition measured every min for 90 mins by ORAC-FL assay; format: functional
Summary of the method: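 ORAC-FL in 75 mM phosphate buffer pH 7.4, 200 µL final. Sample plus fluorescein (150 nM final) pre-incubated 15 min at 37 °C, then AAPH added (12 mM final). Fluorescence read every minute for 90 min, ex 485/em 535 nm, normalized to FL+AAPH blank. Trolox standard 1-8 µM final; values given as µM Trolox equivalent per µM compound. Duplicate wells, at least three independent assays.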

[3] = species: Rattus norvegicus; assay: Inhibition of rat serum BuChE using butyrylthiocholine iodide as substrate measured at 50 uM after 15 mins by Ellman's method relative to control
Summary of the method: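 Rat serum (25%) as enzyme source; modified Ellman method in […] pH 7.4 with 1 mmol/L butyrylthiocholine iodide and 0.2% DTNB; 37 °C for 15 min, absorbance at 405 nm. Percent inhibition at 50 µM test compound, each concentration in triplicate.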

[4] = molecular target: T1, Amine oxidase [flavin-containing] B (Homo sapiens, UniProt P27338); assay: Inhibition of recombinant human MAO-B at 10 uM using kynuramine as substrate after 30 mins by fluorescence assay relative to control; settings: 0.5 h
T1 sequence (P27338 whole entry): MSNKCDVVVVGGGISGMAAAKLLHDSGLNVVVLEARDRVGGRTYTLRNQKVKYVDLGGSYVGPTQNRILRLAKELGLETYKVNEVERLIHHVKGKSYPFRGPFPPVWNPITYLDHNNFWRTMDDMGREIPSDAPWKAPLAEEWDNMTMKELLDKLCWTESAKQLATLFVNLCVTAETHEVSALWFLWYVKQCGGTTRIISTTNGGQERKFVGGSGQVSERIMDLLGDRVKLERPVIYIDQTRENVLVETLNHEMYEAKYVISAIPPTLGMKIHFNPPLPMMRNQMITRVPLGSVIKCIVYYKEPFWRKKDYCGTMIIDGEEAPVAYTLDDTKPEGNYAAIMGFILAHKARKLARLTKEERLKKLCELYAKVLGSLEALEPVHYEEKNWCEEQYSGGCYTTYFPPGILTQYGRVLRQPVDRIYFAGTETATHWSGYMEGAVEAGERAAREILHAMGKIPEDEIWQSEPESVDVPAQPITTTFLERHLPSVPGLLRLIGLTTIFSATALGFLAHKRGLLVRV
Summary of the method: (§1)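 Recombinant human MAO-A or MAO-B, kynuramine substrate (45 µM for MAO-A, 30 µM for MAO-B), in 100 mM potassium phosphate pH 7.40 with 20.2 mM KCl and under 4% DMSO. Enzyme (7.5 µg/mL) starts the reaction; 30 min at 37 °C. Stopped with NaOH plus water, centrifuged, supernatant fluorescence read at ex 310/em 400 nm. Percent inhibition at 10 µM.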

[5] = molecular target: T2, Amine oxidase [flavin-containing] A (Homo sapiens, UniProt P21397); assay: Inhibition of recombinant human MAO-A using kynuramine as substrate after 30 mins by fluorescence assay
T2 sequence (P21397 whole entry): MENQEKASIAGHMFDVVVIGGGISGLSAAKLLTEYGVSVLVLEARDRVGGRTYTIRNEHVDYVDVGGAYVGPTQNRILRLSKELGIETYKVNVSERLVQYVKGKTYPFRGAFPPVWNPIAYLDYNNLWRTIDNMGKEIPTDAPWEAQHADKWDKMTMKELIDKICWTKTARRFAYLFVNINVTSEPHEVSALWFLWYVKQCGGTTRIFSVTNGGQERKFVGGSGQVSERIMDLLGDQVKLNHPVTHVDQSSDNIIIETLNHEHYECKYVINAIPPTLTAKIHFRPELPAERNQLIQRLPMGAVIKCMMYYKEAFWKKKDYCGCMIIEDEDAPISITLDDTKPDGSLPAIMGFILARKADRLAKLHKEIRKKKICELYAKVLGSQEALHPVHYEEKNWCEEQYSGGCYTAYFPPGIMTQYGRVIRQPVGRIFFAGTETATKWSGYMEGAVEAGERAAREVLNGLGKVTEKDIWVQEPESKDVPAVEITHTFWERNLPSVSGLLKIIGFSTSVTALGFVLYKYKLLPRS

[6] = molecular target: Amyloid-beta precursor protein (Homo sapiens) (UniProt P05067); assay: Inhibition of self-induced aggregation of amyloid beta (1 to 42) (unknown origin) at 25 uM after 24 hrs by thioflavin T fluorescence-based fluorometric method relative to control
Summary of the method: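 Aβ1-42 pretreated in HFIP 24 h at room temperature, dried, redissolved in DMSO. Peptide (25 µM final) incubated with compound (25 µM final) in 50 mM phosphate pH 7.4 for 24 h at 37 °C. ThT (5 µM) added in 50 mM glycine-NaOH pH 8.5; fluorescence read at ex 446/em 490 nm. Inhibition = (1 − IFi/IFc)×100 after background subtraction, triplicate.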

[7] = species: Homo sapiens; assay: Selectivity index, ratio of IC50 for recombinant human MAO-A to IC50 for recombinant human MAO-B
Summary of the method: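 Ratio of IC50s, each from a sigmoidal curve of initial kynuramine oxidation rate versus log inhibitor concentration. Curves used six concentrations within 0-100 µM, spanning at least three orders of magnitude. IC50s determined in triplicate.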

[8] = molecular target: T1, Amine oxidase [flavin-containing] B; assay: Inhibition of recombinant human MAO-B using kynuramine as substrate after 30 mins by fluorescence assay
[9] = molecular target: Acetylcholinesterase (Electrophorus electricus) (UniProt O42275); assay: Mixed type inhibition of Electrophorus electricus AChE at 0.1 to 0.5 uM using varying levels of acetylthiocholine iodide as substrate incubated for 15 mins followed by substrate addition by Lineweaver-Burk plot analysis
[10] = Effective permeability of the compound at 100 ug/ml after 18 hrs by PAMPA-BBB assay
[11] = molecular target: T2, Amine oxidase [flavin-containing] A; assay: Inhibition of recombinant human MAO-A at 10 uM using kynuramine as substrate after 30 mins by fluorescence assay relative to control; settings: 0.5 h; summary of the method: as §1
[12] = Inhibition of rat serum BuChE using butyrylthiocholine iodide as substrate measured after 15 mins by Ellman's method

Chain of Amyloid-beta precursor protein (Homo sapiens) (P05067 whole entry): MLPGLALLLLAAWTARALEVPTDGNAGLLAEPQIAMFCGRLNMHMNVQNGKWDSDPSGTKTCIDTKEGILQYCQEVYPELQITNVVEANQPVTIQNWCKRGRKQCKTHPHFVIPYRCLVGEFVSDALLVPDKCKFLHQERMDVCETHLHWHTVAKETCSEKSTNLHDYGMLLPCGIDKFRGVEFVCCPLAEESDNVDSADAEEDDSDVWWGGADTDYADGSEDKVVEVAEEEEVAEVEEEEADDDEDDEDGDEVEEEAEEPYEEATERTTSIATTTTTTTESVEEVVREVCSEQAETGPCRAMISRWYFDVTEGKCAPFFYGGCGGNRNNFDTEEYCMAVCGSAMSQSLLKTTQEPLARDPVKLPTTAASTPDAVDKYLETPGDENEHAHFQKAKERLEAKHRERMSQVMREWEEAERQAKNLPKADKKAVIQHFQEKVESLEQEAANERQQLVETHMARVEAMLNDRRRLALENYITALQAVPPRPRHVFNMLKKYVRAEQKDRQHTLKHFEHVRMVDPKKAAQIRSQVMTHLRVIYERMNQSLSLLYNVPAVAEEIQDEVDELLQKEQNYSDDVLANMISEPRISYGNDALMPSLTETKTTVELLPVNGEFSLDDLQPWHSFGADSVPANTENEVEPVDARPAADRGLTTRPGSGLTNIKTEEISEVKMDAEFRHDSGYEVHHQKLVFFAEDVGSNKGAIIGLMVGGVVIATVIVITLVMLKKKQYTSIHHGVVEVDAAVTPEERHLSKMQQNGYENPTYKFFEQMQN
Chain of Acetylcholinesterase (O42275 whole entry): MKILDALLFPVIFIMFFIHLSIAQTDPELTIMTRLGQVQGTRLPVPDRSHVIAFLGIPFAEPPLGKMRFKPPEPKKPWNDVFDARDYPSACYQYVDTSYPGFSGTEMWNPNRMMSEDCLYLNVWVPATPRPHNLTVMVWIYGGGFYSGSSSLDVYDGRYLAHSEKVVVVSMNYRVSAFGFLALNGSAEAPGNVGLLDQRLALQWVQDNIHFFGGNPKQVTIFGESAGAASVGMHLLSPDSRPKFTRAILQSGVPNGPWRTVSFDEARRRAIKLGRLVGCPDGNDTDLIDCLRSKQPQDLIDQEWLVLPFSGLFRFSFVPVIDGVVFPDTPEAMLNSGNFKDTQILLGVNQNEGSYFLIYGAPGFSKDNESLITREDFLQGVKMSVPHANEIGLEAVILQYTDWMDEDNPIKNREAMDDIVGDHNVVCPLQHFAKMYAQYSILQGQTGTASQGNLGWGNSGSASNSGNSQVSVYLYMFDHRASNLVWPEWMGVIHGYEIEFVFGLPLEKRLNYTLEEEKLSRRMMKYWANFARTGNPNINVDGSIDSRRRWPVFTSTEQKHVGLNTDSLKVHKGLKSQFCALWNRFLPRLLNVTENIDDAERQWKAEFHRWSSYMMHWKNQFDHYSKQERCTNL
Chain of Acetylcholinesterase (Electrophorus electricus) (O42275 24-633 limits assumed): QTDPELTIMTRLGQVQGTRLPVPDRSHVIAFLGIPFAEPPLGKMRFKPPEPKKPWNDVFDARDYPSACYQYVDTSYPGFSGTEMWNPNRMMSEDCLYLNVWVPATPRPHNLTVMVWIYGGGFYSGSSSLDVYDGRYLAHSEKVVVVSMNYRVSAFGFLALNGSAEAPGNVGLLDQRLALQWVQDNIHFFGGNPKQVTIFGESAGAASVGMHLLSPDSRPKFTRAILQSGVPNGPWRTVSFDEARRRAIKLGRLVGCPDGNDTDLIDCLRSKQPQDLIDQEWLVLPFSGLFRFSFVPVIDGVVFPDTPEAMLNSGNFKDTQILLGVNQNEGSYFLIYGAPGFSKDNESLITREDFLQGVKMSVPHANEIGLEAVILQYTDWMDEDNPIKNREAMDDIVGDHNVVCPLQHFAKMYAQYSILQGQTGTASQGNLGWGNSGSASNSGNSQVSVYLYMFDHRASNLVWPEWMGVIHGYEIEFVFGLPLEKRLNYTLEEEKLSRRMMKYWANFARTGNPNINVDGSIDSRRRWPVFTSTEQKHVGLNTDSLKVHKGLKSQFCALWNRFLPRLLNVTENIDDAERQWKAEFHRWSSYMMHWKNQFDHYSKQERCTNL

SMILES | IC50 [1] [µM] | Activity [2] [equiv] | inhibition [3] [%] | inhibition at 10 µM [4] [%] | IC50 [5] [µM] | inhibition [6] [%] | Ratio IC50 [7] | IC50 [8] [µM] | inhibition [9] | Papp at 18 h, 100 ug/ml [10] [×10⁻⁶ cm/s] | inhibition at 10 µM [11] [%] | IC50 [12] [µM]
COc1cc2sn(CCCN(C)Cc3ccccc3)c(=O)c2cc1OC | 7.5 | 0.91 | 11.5 | 44.4 | 6.9 | 7.6 | – | – | – | – | – | –
CCN(CCCn1sc2cc(OC)c(OC)cc2c1=O)Cc1ccc(N(C)C)cc1 | 12.9 | 0.58 | 9.6 | 40.1 | 11.3 | 13.4 | – | – | – | – | – | –
CCN(CCCCCCn1sc2cc(OC)c(OC)cc2c1=O)Cc1ccccc1 | 0.29 | 0.27 | 48.2 | – | 8.2 | 35.4 | 0.41 | 20.1 | Active | 15.6 | – | –
CCN(CCCCCCN1C(=O)c2cc(OC)c(OC)cc2S1(=O)=O)Cc1ccccc1 | 13.1 | 0.2 | 35.7 | 38.9 | – | 6 | – | – | – | – | 30.2 | –
COc1cc2s[nH]c(=O)c2cc1OC | 34.9 | 0.29 | 10.3 | 14 | 21 | 12.2 | – | – | – | – | – | –
CCN(CCCCCCn1sc2cc(OC)c(OC)cc2c1=O)Cc1ccccc1N(C)C | 0.56 | 0.35 | 46.8 | – | 3.4 | 31.2 | 0.17 | 19.6 | – | – | – | –
CCN(CCCCn1sc2cc(OC)c(OC)cc2c1=O)Cc1ccccc1 | 0.8 | 0.53 | 21.8 | – | 19.9 | 9.4 | 0.99 | 20.1 | – | – | – | –
COc1ccccc1CN(C)CCCCCCn1c(=O)c2cc(OC)c(OC)cc2[s+]1[O-] (configuration not stated) | 0.8 | 0.33 | 28.7 | 12.2 | – | 38 | – | – | – | – | 23.8 | –
CCN(CCCCCCn1sc2cc(OC)c(OC)cc2c1=O)Cc1ccccc1OC | 0.46 | 0.28 | 46.9 | 43.8 | 7.9 | 48 | – | – | – | 4.32 | – | –
COc1ccccc1CN(C)CCCCCCN1C(=O)c2cc(OC)c(OC)cc2S1(=O)=O | 1.02 | 0.16 | < 5 | 29.2 | – | 23.9 | – | – | – | – | 28.1 | –
COc1ccccc1CN(C)CCCCn1sc2cc(OC)c(OC)cc2c1=O | 5.9 | 0.39 | 25.5 | – | 7.1 | 11.7 | 0.37 | 19.2 | – | – | – | –
CCN(CCCCCCn1sc2cc(OC)c(OC)cc2c1=O)Cc1ccc(N(C)C)cc1 | 6.5 | 1.92 | 22.7 | – | 7.1 | 33.4 | 0.57 | 12.4 | – | – | – | –
CCN(CCCCn1sc2cc(OC)c(OC)cc2c1=O)Cc1ccccc1N(C)C | 7.1 | 0.34 | 32.6 | 46.5 | 9.9 | 11.7 | – | – | – | – | – | –
CCN(CCCCn1sc2cc(OC)c(OC)cc2c1=O)Cc1ccc(N(C)C)cc1 | 8.85 | 2.14 | 23.2 | – | 15.9 | 32.5 | 0.85 | 18.8 | – | – | – | –
CCN(CCCCCCn1c(=O)c2cc(OC)c(OC)cc2[s+]1[O-])Cc1ccccc1 (configuration not stated) | 0.38 | 0.23 | 8.1 | 14.6 | – | 29.2 | – | – | – | – | 21.5 | –
COc1ccccc1CN(C)CCCn1sc2cc(OC)c(OC)cc2c1=O | 12 | 0.83 | 10.8 | 48.6 | 9.4 | 21.8 | – | – | – | – | – | –
CCN(CCCn1sc2cc(OC)c(OC)cc2c1=O)Cc1ccccc1OC | 8.3 | 0.82 | 18.9 | 37 | 15.5 | 12.4 | – | – | – | – | – | –
COc1cc2c(cc1OC)C(=O)C(CC1CCN(Cc3ccccc3)CC1)C2 (configuration not stated) [DONEPEZIL] | – | – | – | – | – | – | – | – | – | – | – | 21.4
CCN(CCCCn1sc2cc(OC)c(OC)cc2c1=O)Cc1ccccc1OC | 4.99 | 0.3 | 36.4 | – | 9.6 | 21.1 | 0.49 | 19.4 | – | – | – | –
COc1cc2sn(CCCCCCN(C)Cc3ccccc3)c(=O)c2cc1OC | 0.35 | 0.29 | 23.1 | – | 23 | 4.3 | 1.74 | 13.2 | – | – | – | –
CCN(CCCn1sc2cc(OC)c(OC)cc2c1=O)Cc1ccccc1 | 6.65 | 0.84 | 12.3 | 46.3 | 9.9 | 19.6 | – | – | – | – | – | –
COc1ccccc1CN(C)CCCCCCn1sc2cc(OC)c(OC)cc2c1=O | 0.61 | 0.26 | 28.8 | – | 19.9 | 20.2 | 1.45 | 13.7 | – | – | – | –
COc1cc2sn(CCCCN(C)Cc3ccccc3)c(=O)c2cc1OC | 1.2 | 0.21 | 14.7 | – | 8.9 | 17.3 | 0.45 | 19.7 | – | – | – | –
CCN(CCCn1sc2cc(OC)c(OC)cc2c1=O)Cc1ccccc1N(C)C | 9.7 | 0.22 | 27.9 | 45.4 | 16.6 | 19.8 | – | – | – | – | – | –
